For assay [1], the target named is T1, Ca^2+-S100B (Rattus norvegicus, UniProt P04631).
T1 sequence (P04631 1-92): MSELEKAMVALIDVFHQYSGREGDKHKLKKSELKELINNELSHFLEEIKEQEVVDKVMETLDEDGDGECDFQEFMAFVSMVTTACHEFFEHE
Kind of assay: HSQC NMR of Ca2+-loaded S100B with SBiX compounds. It is filed as binding. The note with it: result in words; for effect on NMR spectra of Ca^2+-S100B (chemical shift perturbations / broadening): compared with pentamidine and heptamidine. A digest of the protocol: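 Samples: 15N-labelled rat S100B (purified >99%) at 0.1 mM subunit with 0.125 mM test compound, 10 mM CaCl2, 15 mM NaCl, 0.34 mM NaN3, 0.2% TPEN, 5% DMSO-d6, 10% D2O, 10 mM HEPES pH 7.2. 1H-15N HSQC spectra; 15N shifts indirectly referenced (ratio 0.10132905). Spectra were inspected visually for combined 1H+15N chemical shift perturbations to map the binding site.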

Assay [2] concerns the target T2, Ca^2+-loaded S100B (Rattus norvegicus, UniProt P04631).
T2 sequence (P04631 1-92): T1 sequence (P04631 1-92)
Kind of assay: Fluorescence polarization competition assay. It is filed as binding. The note with it: Site 1 probe; result in words. A digest of the protocol:
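Competition of test compound with 10 nM TAMRA-labelled TRTK12 peptide (CapZ residues 265-276), bound to Site 1 of 1 μM rat S100B, all final concentrations. Compound titrated from the highest attainable concentration. Fluorescence polarization read at room temperature, ex 544 nm/em 590 nm.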

In assay [3] the test system is WM115 melanoma cells. Kind of assay: Cellular assays, EC50 quoted in text without S100B level. In kind it is cell-based, human. To be noted: for EC50: Homo sapiens; for S100B-dependent killing (high vs low S100B cells): S100B-knockdown cell lines, result in words.
In assay [4] the test system is WM115 melanoma cells transfected with shRNA^S100B (low S100B). Kind of assay: SYBR Green cell proliferation. It is filed as cell-based, human. To be noted: read-out: Low S100B EC50 Mean ± S.D.
Where [5] appears, read: WM-115, read-out: EC50 in cellular assays.

Like-named read-outs stand apart in the source and are kept apart here.

For the compound `CNC(=O)NC(=N)c1ccc(OCCCCCCCOc2ccc(C(=N)NC(=O)NC)cc2)cc1` [compound 11, 4,4′-(heptane-1,7-diylbis (oxy))bis(N-(methylcarbamoyl)benzimidamide)], the “binding to Ca^2+-S100B as measured using NMR” value (“binding to Ca^2+-S100B” below) in assay [1] is on record as “ability to bind”. Besides, the “ability to compete with TAMRA-TRTK probe in FPCA” value (shortened to “ability to compete”) in assay [2] is “neither was able to compete”. The EC50 in assay [3] (setting [5]) lay in the range of 130 to 150 µM.
`N=C(N)c1ccc(OCCCCCOc2ccc(C(=N)N)cc2)cc1` [4b, pentamidine, reference compound]: in assay [3] (WM-115, read-out: ^CellsEC50), the EC50 was 26 µM.
For `CCCN(CCCOc1ccc(C(=N)N)cc1)CCCOc1ccc(C(=N)N)cc1` [16b, 4,4′-(((propylazanediyl)bis(propane-3,1-diyl))bis(oxy))dibenzimidamide], in assay [1], the “binding to Ca^2+-S100B” value is on record as “bound weakly”. In addition, the “ability to compete” value in assay [2] is “neither was able to compete”. In addition, the EC50 in assay [3] (setting [5]) is greater than 500 µM.
For the compound `c1cc(C2=NCCCN2)ccc1OCCCCCCOc1ccc(C2=NCCCN2)cc1` [6c, 1,6-bis(4-(1,4,5,6-tetrahydropyrimidin-2-yl)phenoxy)hexane], in assay [3] (setting [5]), the EC50 lay within 25 to 45 µM.
Take `c1cc(C2=NCCCCN2)ccc1OCCCCCOc1ccc(C2=NCCCCN2)cc1` [7b, 1,5-bis (4-(4,5,6,7-tetrahydro-1H-1,3-diazepin-2-yl)phenoxy)pentane]: in assay [3] (setting [5]), the EC50 lay in the range of 5 to 20 µM.
For `c1cc(C2=NCCN2)ccc1OCCCCCCCCOc1ccc(C2=NCCN2)cc1` [5d, 1,8-bis (4-(4,5-dihydro-1H-imidazol-2-yl)phenoxy) octane], the “effect on NMR spectra of Ca^2+-S100B (chemical shift perturbations / broadening)” value in assay [1] is “significant broadening”.
In the case of `N=C(N)c1ccc(Oc2ccc(-c3cc4ccc(C(=N)N)cc4[nH]3)cc2)cc1` [compound 17, 2-(4-(4-carbamimidoylphenoxy)phenyl)-1H-indole-6-carboximidamide], the “binding to Ca^2+-S100B” value in assay [1] was “found to bind”. Also, the “ability to compete” value in assay [2] was “found to inhibit TAMRA-TRTK binding”. In addition, in assay [3], the “S100B-dependent killing (high vs low S100B cells)” value was “no S100B-dependent killing”.
In the case of `N=C(NCCCCCCCN)c1ccc(OCCCCCCCCOc2ccc(C(=N)NCCCCCCCN)cc2)cc1` [9b, 4,4′-(octane-1,8-diylbis (oxy))bis(N-(7-aminoheptyl)benzimidamide)], in assay [1], the “effect on NMR spectra of Ca^2+-S100B (chemical shift perturbations / broadening)” value is listed as “significant broadening” and the “binding to Ca^2+-S100B” value was “interacted”. In assay [2], the “ability to compete” value is recorded as “found to compete”.
`c1cc(C2=NCCCCN2)ccc1OCCCCCCOc1ccc(C2=NCCCCN2)cc1` [7c, 1,6-bis(4-(4,5,6,7-tetrahydro-1H-1,3-diazepin-2-yl)phenoxy)hexane]: the EC50 in assay [3] (setting [5]) fell in the range of 250 to 300 µM.
As for hexamidine [4c], the EC50 in assay [4] amounted to 234 ± 7.9 µM.
Consider `c1cc(C2=NCCCCN2)ccc1OCCCCCCCOc1ccc(C2=NCCCCN2)cc1` [7a, 1,7-bis(4-(4,5,6,7-tetrahydro-1H-1,3-diazepin-2-yl)phenoxy)heptane], for which the EC50 in assay [3] (setting [5]) fell in the range of 5 to 20 µM.
Take `c1cc(C2=NCCCN2)ccc1OCCCCCOc1ccc(C2=NCCCN2)cc1` [6b, 1,5-bis(4-(1,4,5,6-tetrahydropyrimidin-2-yl)phenoxy)pentane]: the “effect on NMR spectra of Ca^2+-S100B (chemical shift perturbations / broadening)” value in assay [1] was “significant broadening”. Besides, the EC50 in assay [3] (setting [5]) was in the range of 200 to 600 µM.
For the compound `N=C(N)c1ccc(OCCCN(CCCOc2ccc(C(=N)N)cc2)Cc2ccccc2)cc1` [16a, 4,4′-(((benzylazanediyl)bis(propane-3,1-diyl))bis(oxy))dibenzimidamide], the “binding to Ca^2+-S100B” value in assay [1] is “bound weakly”. Besides, in assay [2], the “ability to compete” value is reported as “neither was able to compete”. Also, the EC50 in assay [3] (setting [5]) is 40 to 50 µM.
`c1cc(C2=NCCN2)ccc1OCCCCCOc1ccc(C2=NCCN2)cc1` [5b, 1,5-bis(4-(4,5-dihydro-1H-imidazol-2-yl)phenoxy)pentane]: in assay [1], the “effect on NMR spectra of Ca^2+-S100B (chemical shift perturbations / broadening)” value is on record as “significant broadening”.
`N=C(NCCCCCN)c1ccc(OCCCCCOc2ccc(C(=N)NCCCCCN)cc2)cc1` [compound 8, 4,4′-(pentane-1,5-diylbis(oxy))bis(N-(5-aminopentyl)benzimidamide)]: the “binding to Ca^2+-S100B” value in assay [1] is reported as “interacted”. Further, the “ability to compete” value in assay [2] is recorded as “found to compete”. Moreover, the EC50 in assay [3] (setting [5]) was 35 to 40 µM.
On to `c1cc(C2=NCCCCN2)ccc1OCCCCCCCCOc1ccc(C2=NCCCCN2)cc1` [7d, 1,8-bis (4-(4,5,6,7-tetrahydro-1H-1,3-diazepin-2-yl)phenoxy)octane], for which the EC50 in assay [3] (setting [5]) was in the range of 5 to 20 µM.
Regarding `c1cc(C2=NCCCN2)ccc1OCCCCCCCOc1ccc(C2=NCCCN2)cc1` [6a, 1,7-bis (4-(1,4,5,6-tetrahydropyrimidin-2-yl)phenoxy)heptane], in assay [3] (setting [5]), the EC50 lay within 200 to 600 µM.
Regarding `N=C(NCCCCCCCN)c1ccc(OCCCCCCCOc2ccc(C(=N)NCCCCCCCN)cc2)cc1` [9a, 4,4′-(heptane-1,7-diylbis(oxy))bis(N-(7-aminoheptyl)benzimidamide)], in assay [1], the “effect on NMR spectra of Ca^2+-S100B (chemical shift perturbations / broadening)” value is listed as “significant broadening” and the “binding to Ca^2+-S100B” value is on record as “interacted”. Also, the “ability to compete” value in assay [2] was “found to compete”.
Take `N=C(NC(=O)Nc1ccccc1)c1ccc(OCCCCCCCOc2ccc(C(=N)NC(=O)Nc3ccccc3)cc2)cc1` [compound 10, 4,4′-(heptane-1,7-diylbis(oxy))bis(N-(phenylcarbamoyl)benzimidamide)]: the “binding to Ca^2+-S100B” value in assay [1] is “ability to bind”. For the same compound, in assay [2], the “ability to compete” value is recorded as “neither was able to compete”. Also, the EC50 in assay [3] (setting [5]) was less than 1 µM.
Regarding `c1cc(C2=NCCN2)ccc1OCCCCCCOc1ccc(C2=NCCN2)cc1` [5c, 1,6-bis(4-(4,5-dihydro-1H-imidazol-2-yl)phenoxy)hexane], in assay [1], the “effect on NMR spectra of Ca^2+-S100B (chemical shift perturbations / broadening)” value is reported as “significant broadening”.
Consider `N=C(N)c1ccc(OCCCCCCCOc2ccc(C(=N)N)cc2)cc1` [4a, Heptamidine], for which, in assay [3], the “S100B-dependent killing (high vs low S100B cells)” value is “selectivity in killing melanoma cells with high S100B over those with low S100B was clearly observed”.
Consider `c1cc(C2=NCCCN2)ccc1OCCCCCCCCOc1ccc(C2=NCCCN2)cc1` [6d, 1,8-bis(4-(1,4,5,6-tetrahydropyrimidin-2-yl)phenoxy)octane], for which the EC50 in assay [3] (setting [5]) lay within 25 to 45 µM.

The record behind these values is publication PMC4732916 (Journal of medicinal chemistry, 2016).
